What follows are compounds tested against T1, Huntingtin (Homo sapiens, UniProt P42858) (assay: Inhibition of Huntingtin protein aggregation by yeast based assay). Details: not given; call rule not given here.
T1 sequence (P42858 whole entry): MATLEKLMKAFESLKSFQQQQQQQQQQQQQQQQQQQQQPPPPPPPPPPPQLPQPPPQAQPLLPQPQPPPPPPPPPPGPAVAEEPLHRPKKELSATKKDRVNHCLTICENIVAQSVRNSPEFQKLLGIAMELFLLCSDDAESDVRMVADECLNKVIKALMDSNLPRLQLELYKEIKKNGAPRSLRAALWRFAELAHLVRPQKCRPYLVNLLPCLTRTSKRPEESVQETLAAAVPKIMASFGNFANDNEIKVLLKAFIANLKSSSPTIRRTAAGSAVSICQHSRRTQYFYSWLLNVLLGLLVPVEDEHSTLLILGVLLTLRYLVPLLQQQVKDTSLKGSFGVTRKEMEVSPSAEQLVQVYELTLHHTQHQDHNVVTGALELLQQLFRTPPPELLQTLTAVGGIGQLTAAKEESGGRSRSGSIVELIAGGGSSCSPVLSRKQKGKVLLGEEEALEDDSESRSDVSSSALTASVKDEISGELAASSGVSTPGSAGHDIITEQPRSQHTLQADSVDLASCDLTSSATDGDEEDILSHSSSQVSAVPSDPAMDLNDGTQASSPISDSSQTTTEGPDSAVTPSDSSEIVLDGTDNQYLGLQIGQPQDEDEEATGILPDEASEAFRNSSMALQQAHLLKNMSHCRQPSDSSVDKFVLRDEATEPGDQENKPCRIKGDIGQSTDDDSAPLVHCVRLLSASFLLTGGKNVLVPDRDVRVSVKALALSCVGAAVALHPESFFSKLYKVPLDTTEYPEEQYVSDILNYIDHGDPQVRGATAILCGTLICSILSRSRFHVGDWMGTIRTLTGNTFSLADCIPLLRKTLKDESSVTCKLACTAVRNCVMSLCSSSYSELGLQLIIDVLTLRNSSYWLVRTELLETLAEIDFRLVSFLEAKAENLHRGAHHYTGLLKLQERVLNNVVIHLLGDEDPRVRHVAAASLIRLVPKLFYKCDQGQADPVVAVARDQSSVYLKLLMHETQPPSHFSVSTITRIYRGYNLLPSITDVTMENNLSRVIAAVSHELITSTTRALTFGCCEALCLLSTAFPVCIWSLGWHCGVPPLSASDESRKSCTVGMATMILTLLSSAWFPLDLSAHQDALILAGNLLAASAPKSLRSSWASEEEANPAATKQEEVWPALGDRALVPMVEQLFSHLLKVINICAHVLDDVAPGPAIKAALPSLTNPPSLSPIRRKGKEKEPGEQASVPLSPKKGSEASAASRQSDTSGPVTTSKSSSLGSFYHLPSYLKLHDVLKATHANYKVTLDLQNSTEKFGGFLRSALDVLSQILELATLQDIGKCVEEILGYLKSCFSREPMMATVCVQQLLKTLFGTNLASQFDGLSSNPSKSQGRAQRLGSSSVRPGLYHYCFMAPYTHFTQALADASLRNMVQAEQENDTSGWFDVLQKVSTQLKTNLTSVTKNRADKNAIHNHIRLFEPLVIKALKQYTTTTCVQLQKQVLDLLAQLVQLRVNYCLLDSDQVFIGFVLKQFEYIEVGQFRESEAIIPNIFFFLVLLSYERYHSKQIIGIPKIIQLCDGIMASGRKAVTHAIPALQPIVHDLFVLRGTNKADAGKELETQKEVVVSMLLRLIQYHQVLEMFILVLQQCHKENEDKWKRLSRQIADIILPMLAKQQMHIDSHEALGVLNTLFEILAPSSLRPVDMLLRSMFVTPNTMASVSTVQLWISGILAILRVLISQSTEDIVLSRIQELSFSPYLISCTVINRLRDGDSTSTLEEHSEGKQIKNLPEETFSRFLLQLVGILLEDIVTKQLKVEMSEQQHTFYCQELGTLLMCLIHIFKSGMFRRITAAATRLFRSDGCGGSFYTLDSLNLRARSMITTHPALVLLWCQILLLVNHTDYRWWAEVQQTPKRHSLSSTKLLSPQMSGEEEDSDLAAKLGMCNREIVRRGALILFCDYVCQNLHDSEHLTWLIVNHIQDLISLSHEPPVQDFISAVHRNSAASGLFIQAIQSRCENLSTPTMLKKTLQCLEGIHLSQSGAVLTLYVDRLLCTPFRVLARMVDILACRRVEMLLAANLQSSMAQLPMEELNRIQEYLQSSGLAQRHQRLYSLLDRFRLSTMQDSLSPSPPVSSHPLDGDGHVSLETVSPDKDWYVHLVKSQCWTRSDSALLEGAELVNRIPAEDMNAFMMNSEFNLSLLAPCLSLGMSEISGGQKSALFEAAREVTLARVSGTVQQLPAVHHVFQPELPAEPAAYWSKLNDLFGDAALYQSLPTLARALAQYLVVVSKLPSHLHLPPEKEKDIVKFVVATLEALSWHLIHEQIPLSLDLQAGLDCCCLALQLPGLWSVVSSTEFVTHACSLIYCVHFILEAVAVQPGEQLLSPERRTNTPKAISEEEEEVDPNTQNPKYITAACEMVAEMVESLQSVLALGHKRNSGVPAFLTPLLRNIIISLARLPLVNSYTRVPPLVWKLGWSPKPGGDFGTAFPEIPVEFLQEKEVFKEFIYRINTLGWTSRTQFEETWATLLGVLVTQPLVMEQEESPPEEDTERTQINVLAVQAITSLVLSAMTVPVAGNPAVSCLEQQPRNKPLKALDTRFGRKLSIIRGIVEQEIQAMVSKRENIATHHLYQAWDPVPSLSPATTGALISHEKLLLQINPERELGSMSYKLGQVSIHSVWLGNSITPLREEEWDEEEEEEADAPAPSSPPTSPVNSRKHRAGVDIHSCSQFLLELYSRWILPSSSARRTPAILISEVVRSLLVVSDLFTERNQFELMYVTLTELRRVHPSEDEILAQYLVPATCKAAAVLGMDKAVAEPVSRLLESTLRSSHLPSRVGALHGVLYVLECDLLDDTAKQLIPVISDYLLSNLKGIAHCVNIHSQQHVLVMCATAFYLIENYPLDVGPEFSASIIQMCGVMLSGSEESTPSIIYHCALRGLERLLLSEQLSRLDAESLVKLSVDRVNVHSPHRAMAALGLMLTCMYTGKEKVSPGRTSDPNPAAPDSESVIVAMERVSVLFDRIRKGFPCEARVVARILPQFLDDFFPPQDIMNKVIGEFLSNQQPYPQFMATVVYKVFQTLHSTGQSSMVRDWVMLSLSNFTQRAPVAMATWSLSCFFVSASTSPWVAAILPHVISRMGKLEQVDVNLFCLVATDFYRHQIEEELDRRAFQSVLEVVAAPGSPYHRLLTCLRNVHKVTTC

| EC50 | Structure (SMILES) |
| --- | --- |
| 50 µM | CCCNc1ncnc2ccc(Br)cc12 |
| 50 µM | C=CCNc1ncnc2ccc(Br)cc12 |
| 50 µM | Brc1ccc2ncnc(NCc3ccccc3)c2c1 |

These compounds were tested against T1, Huntingtin (assay: Inhibition of Huntingtin protein aggregation by cell based assay). Details: not given.
Method in brief: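 Stable transfectants express mutant huntingtin fused to mCFP from a tet-regulatable gene. Cells are seeded in 96-well format and treated with compound for 72 h. Controls are 2 μg/mL doxycycline and 0.1% DMSO (no dox). Aggregation is scored as the presence and magnitude of fluorescent intracellular inclusions (% cells with aggregates, aggregates per cell), and an IC50 is derived.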

| IC50 | Structure (SMILES) |
| --- | --- |
| Not Active | Clc1ccc(CCNc2ncnc3ccc(Br)cc23)cc1 |
| Not Active | Fc1ccc2ncnc(NCCc3ccc(Cl)cc3)c2c1 |
| Not Active | Clc1ccc2ncnc(NCCc3ccc(OC4CCCC4)cc3)c2c1 |
| Not Active | Brc1ccc2ncnc(N3CCN(Cc4ccc5c(c4)OCO5)CC3)c2c1 |
| Not Active | Nc1ccc2ncnc(NCCc3ccc(Oc4ccccc4)cc3)c2c1 |

Further lines, the compound ahead of its results:

| Structure (SMILES) | IC50 |
| --- | --- |
| Clc1ccc2ncnc(NCCc3ccc(Oc4ccccc4)cc3)c2c1 | Not Active |
| Clc1ccc2ncnc(NCCc3ccc(OCc4ccccc4)cc3)c2c1 | Not Active |

Same assay, conditions: read-out: IC50

| IC50 | Structure (SMILES) |
| --- | --- |
| 3.44 µM | Clc1ccc(CCNc2ncnc3ccc(Cl)cc23)cc1 |
| > 10 µM | Fc1ccc2ncnc(N3CCN(Cc4ccc5c(c4)OCO5)CC3)c2c1 |
| 8.13 µM | CCCNc1ncnc2ccc(Br)cc12 |
| 0.71 µM | Oc1ccc(CCNc2ncnc3ccc(Cl)cc23)cc1 |
| 1.07 µM | Clc1ccc2ncnc(N3CCN(Cc4ccc5c(c4)OCO5)CC3)c2c1 |
| 6.38 µM | Oc1ccc(CCNc2ncnc3ccc(F)cc23)cc1 |
| > 10 µM | c1ccc2c(N3CCN(Cc4ccc5c(c4)OCO5)CC3)ncnc2c1 |
| 5.36 µM | C=CCNc1ncnc2ccc(Br)cc12 |
| 6.13 µM | Brc1ccc2ncnc(NCc3ccccc3)c2c1 |
| 1.11 µM | Oc1ccc(CCNc2ncnc3ccc(Br)cc23)cc1 |

The next lines start with the compound.

| Structure (SMILES) | IC50 |
| --- | --- |
| Clc1ccc(CCNc2ncnc3ccccc23)cc1 | 10.5 µM |
| CCN1CCN(c2ncnc3ccc(F)cc23)CC1 | 5.26 µM |
| CCN1CCN(c2ncnc3ccc(Cl)cc23)CC1 | 3.63 µM |
| CCN1CCN(c2ncnc3ccccc23)CC1 | > 10 µM |
| CN1CCN(c2ncnc3ccc(F)cc23)CC1 | > 10 µM |
| CN1CCN(c2ncnc3ccc(Cl)cc23)CC1 | > 10 µM |
| Oc1ccc(CCNc2ncnc3ccccc23)cc1 | > 15.8 µM |
| CCOC(=O)COc1ccc(CCNc2ncnc3ccc(Cl)cc23)cc1 | 4.48 µM |
| CCN1CCN(c2ncnc3ccc(Br)cc23)CC1 | 2.21 µM |
| CN1CCN(c2ncnc3ccc(Br)cc23)CC1 | 1.31 µM |
| CN1CCN(c2ncnc3ccccc23)CC1 | > 10 µM |
| Brc1ccc2ncnc(N3CCNCC3)c2c1 | 2.74 µM |
